# An excerpt weighted towards active compounds, which were near 3.9% of everything screened.
# M1 PAM: potentiates human M1 receptor response to acetylcholine; CHO-K1 hM1, Fluo-8 calcium fluorescence, ACh EC20; 0% = ACh EC20, 100% = maximal ACh; hit rate 0.088% among 360,000; activation, % at 3 µM; P11229; in the data active = activation above about 19%, passing the limit was not always enough
# TAAR1 antag: antagonists of human TAAR1. AID 624466. hit rate 1.5% among 360,000. CHO RD-HGA16 TAAR1, Fluo-8 calcium fluorescence, antagonist. Q96RJ0. inhibition, % at 3 µM;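 active = inhibition above a per-plate cutoff, the mean inhibition of test compounds on that plate plus 3 SD, cut at about 49% in these data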;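 note: 0% = DMSO plus EC80 beta-PEA response and 100% = DMSO alone without agonist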
# Target sequence (Q96RJ0 whole entry, looked up): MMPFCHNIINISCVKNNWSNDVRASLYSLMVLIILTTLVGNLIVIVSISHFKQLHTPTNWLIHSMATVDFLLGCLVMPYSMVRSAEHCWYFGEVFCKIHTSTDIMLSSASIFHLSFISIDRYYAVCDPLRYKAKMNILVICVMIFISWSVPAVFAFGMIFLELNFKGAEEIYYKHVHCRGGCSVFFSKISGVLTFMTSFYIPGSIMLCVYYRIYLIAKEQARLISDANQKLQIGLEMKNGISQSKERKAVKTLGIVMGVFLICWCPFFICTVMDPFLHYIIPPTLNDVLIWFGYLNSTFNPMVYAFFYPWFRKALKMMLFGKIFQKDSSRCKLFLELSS
#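 Test system: CHO RD-HGA16 cells bearing hTAAR1 | Reagent: β-PEA, EC80 | Compound dosing: 3 µM, single point | Schedule: Dye loading 75 min at 37 °C, then 30 min room temperature | Signal: Calcium fluorescence with Fluo-8 | Evaluation: Percent inhibition of PEA-evoked calcium signal, max/basal emission ratio | Control set: DMSO-only wells and EC80 β-PEA-stimulated wells | Repeats: Singlicate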
# CHRM1 agonist: human M1 muscarinic receptor agonism. CHO-K1 hM1, Fluo-8 calcium fluorescence, agonist mode; 0% DMSO, 100% acetylcholine EC100. P11229. hit rate 0.33% among 360,000. AID 588814. activation, % at 3 µM;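 active = activation above the run's mean compound activation plus 3 SD, cut at about 16% in these data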;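 note: peak over basal fluorescence ratio within a 140 s kinetic read after compound addition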
# HTR2A ag: agonists of mouse serotonin 5-HT2A receptor (HTR2A); P35363; CHO-K1 mHTR2A beta-arrestin complementation, luminescence; percent of 30 µM serotonin response; activation, % at 7.6 µM; hit rate 0.66% among 360,000;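 active = activation above a run cutoff, the mean activation of all tested compounds plus 3 SD, cut at about 14% in these data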;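 note: 0% = plate median of compound wells and 100% = 30 µM serotonin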
# TAAR1 agonist: agonists of human TAAR1; CHO RD-HGA16 TAAR1, Fluo-8 calcium fluorescence; vehicle wells 0%, saturating PEA agonist 100%; activation, % at 3 µM; hit rate 0.99% among 360,000; AID 624467;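 active = activation above the mean activation of all test compounds in the run plus 3 SD, cut at about 38% in these data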
#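 Test system: RD-HGA16 (CHO) cells co-expressing Gα16 and hTAAR1 / Benchmarks: DMSO vehicle as 0%, PEA at EC100 as 100% / Repeats: no replicates (n 1) / Measure: % activation from peak over basal fluorescence ratio, DMSO-to-PEA scaled / Timing: 17-24 h plating, Fluo-8 75 min 37 °C, 30 min RT / Technique: kinetic Fluo-8 calcium fluorescence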
# M1 antag: human CHRM1 antagonism; CHO-K1 hM1, Fluo-8 calcium fluorescence, ACh EC80 antagonist; inhibition, % at 3 µM; hit rate 1.3% among 360,000;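 active = percent inhibition above its own plate's cutoff, namely the mean of that plate's compound wells plus 3 SD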;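 note: peak over basal fluorescence ratio during 140 s after agonist addition; 0% = ACh EC80 plus DMSO and 100% = DMSO alone without agonist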
# Starred values were filed as active, the others as inactive; nt = no result given.
SMILES,M1 PAM,TAAR1 antag,CHRM1 agonist,HTR2A ag,TAAR1 agonist,M1 antag
COc1cc(/C=C2/CC/C(=C/c3ccc(O)c(OC)c3)C2=O)ccc1O,3.2,67.4*,9.6,-2.4,40.1*,-7.6
O=C(NCCS(=O)(=O)c1ccc(Br)cc1)c1ccc(Cl)cc1Cl,15.2,-22.7,0.6,4.2,2.6,-17.3
O=S(=O)(c1ccccc1Br)N1CCC(O)(c2cccnc2)CC1,11.2,16.2,-10.8,0.0,5.7,-4.7
CCOC(=O)C(=O)N/N=C/c1ccc(F)cc1,-4.0,-24.3,-0.8,-1.0,0.1,5.5
CC(C)[C@H](NC(=O)c1ccccc1)C(=O)OCC(=O)Nc1ccc2c(c1)OCCO2,6.0,3.1,-2.7,-0.5,3.6,-5.3
C[C@@]12C(=O)N(CC3CCCO3)CC(=O)N1[C@H]1c3cc(Cl)ccc3OC[C@@H]1[C@@H]2c1ccccc1 (stereo partly specified),4.8,9.5,1.7,-2.3,13.3,-14.9
O=C(C[n+]1ccc(/C=C/c2ccccc2)cc1)c1ccc2c(c1)OCCO2,-7.9,-5.9,-9.3,-5.1,43.5*,9.0
c1ccc(OCc2ccc(CCCN3CCOCC3)cc2)cc1,-21.9,-10.8,-5.1,-7.6,4.3,36.9*
CC(NC(=O)COC(=O)COc1cccc2c1OC(C)(C)C2)c1ccccc1 (stereo unspecified),7.8,-13.1,-2.3,9.3,0.4,-8.2
CCOC(=O)N1CCN(C2=Nc3cccc4cccc2c34)CC1,-22.9,5.4,-8.4,8.7,2.6,83.8*
Cc1ccc(Nc2nc(NCc3ccccc3)nc3ccsc23)c(C)c1,-24.2,88.5*,15.6,-12.7,29.4,55.4*
Brc1cccc(OCCCCN2CCCCC2)c1,-26.5,-6.2,-9.8,-5.5,0.4,78.1*
COc1cccc(/C=C2/Oc3ccccc3N(CC(=O)NCC3CCCO3)C2=O)c1 (stereo unspecified),-7.3,nt,-3.1,6.9,nt,10.3
CCN1C(=O)[C@@H]2[C@H](C1=O)[C@@H]1C(=O)Nc3ccccc3C(=O)N1[C@@H]2c1ccccc1,2.4,10.4,-5.2,4.0,0.3,-10.3
Cc1ccc(OS(=O)(=O)c2c(C)nn(C)c2Cl)c(C)c1,-22.7,-25.3,-6.4,-2.3,-1.2,61.7*
CCOC(=O)c1ccc(N2CCN(c3ccccc3F)CC2)c(NC(=O)Nc2cccc(OC)c2)c1,-12.2,69.3*,0.8,2.6,10.0,31.6*
CN(C)C(CNC(=O)c1ccc(S(=O)(=O)Nc2ccccc2F)cc1)c1ccccc1 (stereo unspecified),2.6,-9.0,-6.2,-12.4,7.3,3.8
Cc1ccccc1COC(=O)CCCC1=NS(=O)(=O)c2ccccc2N1,-7.9,31.2,22.7*,-5.4,50.3*,-2.7
O=[N+]([O-])c1ccc(CN2CCN(c3ncccn3)CC2)cc1,2.7,2.3,2.4,12.3,-0.5,-7.5
CCNC(=O)CSc1nnc(-c2cccc(S(=O)(=O)N(CC)CC)c2)n1CCc1ccccc1,1.3,0.8,-5.2,-2.2,9.8,-5.3
CC(=O)Nc1c(NC(=O)CC#N)[nH]c2c(c1=O)c(=O)n(C)c(=O)n2C,9.8,-6.1,-4.2,4.5,2.3,-5.2
O=C(Nc1ccc(OC(F)F)cc1)Nc1cccc(C(F)(F)F)c1,-18.9,35.9,0.8,0.1,10.8,23.8*
COc1cc(/C=N/NC(=O)Nc2cccc3nsnc23)cc(OC)c1OC,4.2,10.0,-0.7,2.3,5.7,-3.4
CCOc1cccc(OCCCCN2CCCCC2)c1,-23.2,-8.7,-6.9,-1.1,6.9,19.3*
COc1cc(/C=N/NC(=O)c2nnn(-c3nonc3N)c2C(C)C)ccc1O,-8.1,-1.4,1.1,4.8,17.1,20.7
Cc1ccc(/C=N/n2c(-c3cccs3)n[nH]c2=S)cc1,3.0,-20.8,-5.3,1.7,-2.9,-9.4
CCN(CC)S(=O)(=O)c1ccc(N2CCN(c3ccccc3OC)CC2)c(N)c1,-17.8,25.7,0.8,-0.6,3.7,34.4*
O=C(Nc1ccc(N2CCCC2)cc1)c1cc(Br)ccc1Cl,-28.4,28.1,-8.5,-7.3,0.3,52.6*
CCC(C)(C)NC(=O)Cc1ccc(Cl)cc1,9.7,9.4,-5.5,1.9,13.7,-6.3
CCOc1ccc(OCCSc2nc3ccccc3[nH]2)cc1,-6.5,30.4,-3.1,0.0,17.1,10.3

# Screening results from PubChem BioAssay.
